Source: PubChem BioAssay
MsrA inhibitor – inhibits bovine methionine sulfoxide reductase A; purified bovine MsrA, absorbance read-out; inhibition, % at 15.5 µM; actives 0.75% (n = 360,000); in the data active = inhibition above about 4.5%;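 note: 0% = vehicle wells with enzyme and 100% = reference inhibitor wells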
MsrA act – activates bovine MsrA enzyme; actives 0.3% (n = 360,000); purified bovine MsrA, absorbance read-out; activation, % at 10.6 µM; in the data active = activation above about 7.5%;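 note: 0% = vehicle and 100% = reference activator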
MC4R barr agon – agonists of human melanocortin 4 receptor (MC4R) beta-arrestin; P32245; U2OS MC4R beta-arrestin complementation, luminescence; percent of melanotan II response, DMSO zero; activation, % at 8.9 µM; actives 0.98% (n = 360,000); AID 540308;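 active = activation above a per-plate cutoff, the mean activation of sample wells on that plate plus 3 SD, cut at about 8% in these data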
Target sequence (P32245 whole entry, looked up): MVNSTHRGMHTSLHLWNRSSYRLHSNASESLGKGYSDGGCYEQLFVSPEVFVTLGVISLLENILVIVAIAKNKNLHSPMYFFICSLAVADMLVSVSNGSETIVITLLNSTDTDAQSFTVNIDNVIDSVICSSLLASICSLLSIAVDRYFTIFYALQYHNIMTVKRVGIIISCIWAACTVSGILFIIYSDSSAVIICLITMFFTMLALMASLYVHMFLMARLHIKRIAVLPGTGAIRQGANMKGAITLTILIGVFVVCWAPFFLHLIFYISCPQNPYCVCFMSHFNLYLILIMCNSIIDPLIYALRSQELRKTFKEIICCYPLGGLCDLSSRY
MC4R antagonist – human MC4R antagonism in cAMP assay. P32245. MC4R-expressing cells, MTII-stimulated cAMP, LANCE TR-FRET. inhibition, % at 6.5 µM. actives 0.48% (n = 360,000);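 active = inhibition above its plate's cutoff, the mean of tested wells on that plate plus 3 SD, cut at about 29% in these data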;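 note: 0% = Melanotan II alone and 100% = Melanotan II plus saturating MCL0020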
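Material: human MC4R-expressing U2OS cells. Probe or stimulus: Melanotan II challenge. Dosing: 6.5 µM single dose. Times: 30-min compound, 1-h challenge, 1-h detection, room temperature. Technique: TR-FRET with Eu-cAMP and labeled anti-cAMP, 671 nm. Replication: singlicate.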
U2OS cAMP counter – U2OS forskolin cAMP inhibition counter-screen. shares compounds with MC4R antagonist. parental U2OS, LANCE TR-FRET. inhibition, % at 6.5 µM. actives 26% (n = 1,600). AID 602193;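 active = mean inhibition over triplicates above the low-control well mean plus 3 SD, set per campaign, cut at about 13% in these data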;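 note: signal is single emission at 671 nm which falls as cellular cAMP rises; 0% = forskolin-stimulated wells and 100% = buffer without forskolin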
MC4R antag conf – human MC4R cAMP antagonism confirmation | shares compounds with MC4R antagonist | MC4R-expressing cells, MTII-stimulated cAMP, TR-FRET | inhibition, % at 6.5 µM | actives 27% (n = 1,600) | AID 602195; in the data active = inhibition above about 29%;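 note: 0% = agonist stimulated wells alone and 100% = agonist stimulated wells plus saturating reference antagonist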
The depositor's hits bear a star; nt = no result given. Sampled rows, rich in hits. Any-hit rate of the full collection: about 2.3%.

SMILES	MsrA inhibitor	MsrA act	MC4R barr agon	MC4R antagonist	U2OS cAMP counter	MC4R antag conf
Cc1ccc(S(=O)(=O)N(C)c2ccc(C(=O)NCC(c3ccco3)N3CCCC3)cc2)cc1 (stereo not drawn)	-1.2	-7.4	1.9	1.1	nt	nt
COc1ccc(CS(=O)(=O)/C(Cl)=C(/Cl)C(=O)Nc2ccc(OC)nc2)cc1	nt	-5.3	-2.2	44.0*	33.2*	37.4*
CNc1nc(N/N=C/c2cc([N+](=O)[O-])ccc2F)nc(Nc2ccccc2)n1	-0.6	-3.4	-0.9	46.6*	18.9*	61.6*
O=C(c1cc(-c2cccs2)nn1-c1ccccc1)N1CCN(S(=O)(=O)c2ccccc2)CC1	-1.5	-0.6	-1.8	28.7*	2.7	7.5
NS(=O)(=O)c1ccc(CNC(=O)c2ccc(NS(=O)(=O)c3cccs3)cc2)cc1	1.8	6.1	0.1	9.5	nt	nt
CCC(=O)NNc1ncnc2c1cnn2C	-0.3	-4.0	-1.7	7.7	nt	nt
O=C(CSc1nc2ccccc2o1)N1CCOCC1	-0.8	-3.2	-2.4	-2.7	nt	nt
Cc1noc(NS(=O)(=O)c2ccc(NC(=O)/C=C/c3ccccc3)cc2)c1C	2.9	-8.2	-1.0	6.3	nt	nt
CC(OC(=O)c1cccc(N2C(=O)c3ccccc3C2=O)c1)C(=O)Nc1ccc(N(C)C)cc1 (stereo not drawn)	1.4	-0.5	-0.4	32.7*	-7.1	-14.5
COC(=O)COc1ccc(NC(=O)Cn2nc(-c3ccccc3)c3ccccc3c2=O)cc1	-0.1	-12.0	0.1	29.1*	18.7*	37.8*
O=C(OC1CCOC1=O)c1cc(-c2cccs2)nc2ccccc12 (stereo not drawn)	1.5	-2.4	0.6	35.2*	25.7*	37.6*
O=C(Nc1nnc(-c2ccccc2)s1)c1cc(S(=O)(=O)N2CCOCC2)c(Cl)cc1Cl	-1.6	-1.9	-2.4	32.4*	11.2	25.7
O=C(COc1ccc(C2SCCS2)cc1)Nc1ccc(Cl)cc1	1.2	-2.5	-1.4	10.0	nt	nt
O=C(CSc1cccc[n+]1[O-])Nc1cc(Cl)ccc1[N+](=O)[O-]	1.2	-0.5	-1.7	6.2	nt	nt
CCN(CC)CCCn1c(SCC(=O)NCC2CCCO2)nc2ccccc2c1=O (stereo not drawn)	-0.2	-1.2	3.5	13.6	nt	nt
O=C1C=CC(=O)N1CCCCCCCCCCN1C(=O)C=CC1=O	-0.1	-1.0	-4.0	78.0*	20.5*	49.2*
O=S(=O)(N/N=C\c1c(F)cccc1Cl)c1ccc(Cl)cc1	-0.1	-3.7	-2.5	1.0	nt	nt
CN1CCC(Oc2ccccc2Sc2ccc(C(F)(F)F)cc2)CC1	-1.2	-4.0	-3.0	32.8*	0.6	31.5*
COc1ccc2c(c1)c(CC(=O)Nc1ccc(C(C)=O)cc1)c(C)n2C(=O)c1ccc(Cl)cc1	1.1	-1.8	-0.1	29.2*	-0.4	7.3
O=C(N/N=C\c1ccccc1OCc1ccccc1)c1ccco1	3.0	-5.8	-2.6	5.5	nt	nt
O=C1CC(c2ccc(O)cc2)Oc2cc(O)cc(O)c21 (stereo not drawn)	1.1	-2.0	-0.3	17.3	nt	nt
O=Cc1ccc(-c2ccc(F)cc2)o1	2.6	-2.6	-3.5	0.6	nt	nt
CCOc1cc([C@H]2[C@@H]3CCCC[C@]3(O)CCN2CC(=O)NCc2ccco2)ccc1O	-0.9	-3.2	-1.0	-3.7	nt	nt
COc1ccc(NC(=O)CSc2ncccc2C(=O)OC(C)C)cc1OC	0.6	-9.8	-1.1	0.1	nt	nt
COc1ccc(/C=N/Nc2nc(Nc3ccccc3)nc(N3CCCC3)n2)cc1[N+](=O)[O-]	2.7	-0.9	2.9	32.4*	2.0	0.9
SMILES	MsrA inhibitor	MsrA act	MC4R barr agon	MC4R antagonist	U2OS cAMP counter	MC4R antag conf
COc1ccccc1C=C1SC(=S)NC1=O	1.2	-9.0	-1.5	5.7	nt	nt
CCN(c1ccccc1)S(=O)(=O)c1ccc(OC)c(NC(=O)Cn2cnc3c2c(=O)n(C)c(=O)n3C)c1	0.3	-0.8	6.2	41.4*	3.9	10.2
O=C(COC(=O)CNC(=O)c1cccc(OC(F)F)c1)NCc1ccc2c(c1)OCO2	0.1	-1.7	-2.2	32.7*	19.6*	39.6*
CC(C)C[C@H](NC(=O)c1[nH]cnc1C(=O)Nc1ccc(CNC(=O)OC(C)(C)C)cc1)C(=O)OCc1ccccc1	0.3	0.8	4.2	61.4*	17.9*	36.5*
COC(=O)c1sc(NC(=O)CC(C)C)c(C(=O)OC)c1C	0.1	-2.1	2.2	10.9	nt	nt
N#C/C(=C/c1ccc(OCc2ccc(C(=O)O)cc2)c(Br)c1)c1cccc(F)c1	1.6	-2.1	-1.8	34.0*	-3.5	-14.4
c1ccc(Cn2nnc3c(N4CCN(Cc5ccc6c(c5)OCO6)CC4)ncnc32)cc1	0.1	-3.3	-2.3	-5.3	nt	nt
CN(Cc1c(F)cccc1Cl)C(=O)CCc1c[nH]c2ccccc12	-1.1	-0.6	-2.3	29.2*	3.4	1.4
Cc1ccc(S(=O)(=O)n2cccc2/C=C/[N+](=O)[O-])cc1	-0.5	-6.4	-1.6	38.2*	7.1	4.5
CC(C)Nc1nc(Cl)nc(N(C#N)CN2C(=O)c3ccccc3S2(=O)=O)n1	-1.4	-1.6	-2.5	45.9*	14.4*	36.9*
O=C(NC(Cc1c[nH]c2ccccc12)C(=O)N1CCOCC1)c1cccs1 (stereo not drawn)	-0.1	-3.1	-0.7	8.7	nt	nt
Cc1ccc2nc(-c3ccc(NC(=O)C(C)Sc4nncs4)cc3)sc2c1 (stereo not drawn)	0.2	-2.5	3.3	43.1*	1.9	18.3
O=[N+]([O-])c1ccc(Sc2cccc[n+]2[O-])c2nonc12	0.7	0.2	-3.1	47.7*	41.9*	60.1*
CCCCCCNc1nc(-c2ccc(OC)cc2)c(CCC(=O)O)s1	-0.2	-2.4	1.4	29.5*	-2.9	-1.3
Cc1ccc(NC(=O)COC(=O)/C=C/c2cccc(Cl)c2)cc1S(=O)(=O)N1CCOCC1	0.6	-6.7	-0.4	-0.7	nt	nt
Cc1nc(SCCC(=O)O)c2ccccc2n1	1.8	-11.1	0.8	54.5*	19.3*	34.5*
O=C1NC[C@H](c2ccccc2)OC(=O)[C@H](Cc2ccc(F)cc2)C/C=C\C[C@H]1CC(=O)N(CCO)Cc1ccccc1	-0.3	0.1	1.3	39.3*	-1.8	-6.0
COc1ccc(S(=O)(=O)N(C)C)cc1NC(=O)COC(=O)c1nn(C)c(=O)c2ccccc12	0.8	-0.3	0.6	33.7*	6.3	13.5
Cc1ccc(CNC(=O)c2ccc(N3CCC4(CC3)CC(c3ccccc3)=NO4)c(NC(=O)c3ccco3)c2)cc1	0.9	-2.6	-1.4	-3.5	nt	nt
CSCCC1C(C#N)=C(N)Oc2n[nH]c(-c3cccs3)c21 (stereo not drawn)	0.9	-6.4	-1.4	-0.8	nt	nt
COC(=O)c1ccc(C2Nc3ccccc3NC3=C2C(=O)CC(C)(C)C3)cc1 (stereo not drawn)	3.0	-1.4	-1.0	7.0	nt	nt
OCCN(CC#CC(O)(c1ccccc1)C1CCCCC1)CCO (stereo not drawn)	-1.5	-2.4	-1.5	16.5	nt	nt
c1csc(CNCCN2CCOCC2)c1	0.9	-7.5	-0.5	8.1	nt	nt
CN(C)N=C1c2cc(S(=O)(=O)N(C)C)ccc2-c2ccc(S(=O)(=O)N(C)C)cc21	0.4	-2.0	-4.0	2.5	nt	nt
